From ChEMBL document CHEMBL3124903, “Synthesis, docking and evaluation of antioxidant and antimicrobial activities of novel 1,2,4-triazolo[3,4-b][1,3,4]thiadiazol-6-yl)selenopheno[2,3-d]pyrimidines” (Eur J Med Chem, 2014) come the findings set out here.

Common to all, as to format: functional
A short description of assay [1]: Antioxidant activity assessed as H2O2 radical scavenging activity.
Assay [2] in a line: Antioxidant activity assessed as NO radical scavenging activity after 150 mins by griess reagent method. A general note: Nitrite, measured by Griess reagent, commonly stands in for NO production.
Assay [3] deals with Radical scavenging activity. Put plainly: Antioxidant activity assessed as DPPH radical scavenging activity after 30 mins by spectrophotometric assay. The method, boiled down: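 The compound is mixed with methanolic DPPH and incubated for 30 min at room temperature. Absorbance is read against a blank at 517 nm. Percent scavenging is taken from absorbance of a control with all reagents except the compound versus the sample. Runs are in triplicate, and IC50 is reported.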
(In general: DPPH is a stable violet radical that fades when it is reduced.)

A further assay deals with Candida albicans. Put plainly: Antifungal activity against Candida albicans assessed as growth inhibition by NCCLS broth dilution assay. The method, boiled down:
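Yeast susceptibility is tested by the NCCLS reference broth dilution method. MIC is read as the endpoint, and a DMSO vehicle control is included.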
(In general: Dilution methods test growth across graded concentrations, often in twofold steps.)

Another assay relates to Aspergillus flavus. The assay can be described thus: Antifungal activity against Aspergillus flavus assessed as growth inhibition by NCCLS broth dilution assay.
In a further assay the test system is Escherichia coli. Put plainly: Antibacterial activity against Escherichia coli assessed as growth inhibition by microdilution broth susceptibility assay.
For another assay, the system named is Klebsiella pneumoniae. The assay can be described thus: Antibacterial activity against Klebsiella pneumoniae assessed as growth inhibition by microdilution broth susceptibility assay.
The subject of a further assay is Bacillus subtilis. Put plainly: Antibacterial activity against Bacillus subtilis assessed as growth inhibition by microdilution broth susceptibility assay.
In the next assay the test system is Staphylococcus aureus. Put plainly: Antibacterial activity against Staphylococcus aureus assessed as growth inhibition by microdilution broth susceptibility assay.

≈ marks a conversion by molar mass, not a printed value.

For orientation: IC50 means the point on the concentration scale where inhibition reaches its midpoint. Usually MIC stands for the least concentration at which growth counts as inhibited. Regarding `Cc1c(-c2nn3c(-c4ccccc4)nnc3s2)[se]c2ncnc(Nc3ccc(Cl)cc3)c12`, the values for the IC50 in assay [1], in assay [2] and in assay [3] were 17.03 µg/mL (≈ 32.6 µM), 18.41 µg/mL (≈ 35.2 µM) and 14.82 µg/mL (≈ 28.3 µM), respectively. In addition, the MIC in the assay with Candida albicans is greater than 100 µg/mL; in the assay on Aspergillus flavus, 50 µg/mL (≈ 95.6 µM); in the assay on Escherichia coli, greater than 100 µg/mL; in the assay on Klebsiella pneumoniae, greater than 100 µg/mL; with Bacillus subtilis it was greater than 100 µg/mL; with Staphylococcus aureus, 50 µg/mL.

Take `Cc1ccc(-c2nnc3sc(-c4[se]c5ncnc(Nc6ccc(Cl)cc6)c5c4C)nn23)cc1`: the IC50 was 19.14 µg/mL (≈ 35.6 µM) in assay [1], 21.64 µg/mL (≈ 40.3 µM) in assay [2] and 13.31 µg/mL (≈ 24.8 µM) in assay [3]. Further, the minimum inhibitory concentration (MIC) in the assay with Candida albicans was greater than 100 µg/mL; in the assay on Aspergillus flavus, 50 µg/mL (≈ 93.1 µM); with Escherichia coli it was 50 µg/mL; in the assay on Klebsiella pneumoniae, 25 µg/mL; with Bacillus subtilis, 50 µg/mL; in the assay with Staphylococcus aureus, 25 µg/mL.

Consider `COc1ccc(-c2nnc3sc(-c4[se]c5ncnc(Nc6ccc(Cl)cc6)c5c4C)nn23)cc1`, for which the IC50 is 21.09 µg/mL (≈ 38.1 µM) in [1], 19.82 µg/mL (≈ 35.8 µM) in [2] and 12.75 µg/mL (≈ 23.1 µM) in assay [3]. Further, the MIC in the assay on Candida albicans was 6.25 µg/mL (≈ 11.3 µM); in the assay with Aspergillus flavus, 6.25 µg/mL (≈ 11.3 µM); in the assay on Escherichia coli it was 12.5 µg/mL; with Klebsiella pneumoniae it was 25 µg/mL; with Bacillus subtilis, 25 µg/mL; in the assay with Staphylococcus aureus, 12.5 µg/mL.

As for `Cc1c(-c2nn3c(-c4ccc(O)cc4)nnc3s2)[se]c2ncnc(Nc3ccc(Cl)cc3)c12`, the IC50 was 15.38 µg/mL (≈ 28.5 µM) in assay [1], 13.72 µg/mL (≈ 25.5 µM) in assay [2] and 11.02 µg/mL (≈ 20.4 µM) in assay [3]. For the same compound, the MIC in the assay on Candida albicans amounted to 1.56 µg/mL (≈ 2.89 µM); in the assay on Aspergillus flavus it was 3.12 µg/mL (≈ 5.79 µM); in the assay on Escherichia coli, 6.25 µg/mL; in the assay with Klebsiella pneumoniae, 6.25 µg/mL; in the assay with Bacillus subtilis it was 3.12 µg/mL; in the assay with Staphylococcus aureus it was 6.25 µg/mL.

With `Cc1c(-c2nn3c(-c4ccc([N+](=O)[O-])cc4)nnc3s2)[se]c2ncnc(Nc3ccc(Cl)cc3)c12`, the half-maximal inhibitory concentration (IC50) in assay [1] is 48.31 µg/mL (≈ 85.1 µM); in [2], 46.92 µg/mL (≈ 82.6 µM); in assay [3] it was 33.28 µg/mL (≈ 58.6 µM). Also, the MIC with Candida albicans, in the assay on Aspergillus flavus, with Escherichia coli, in the assay with Klebsiella pneumoniae, in the assay on Bacillus subtilis and in the assay on Staphylococcus aureus was greater than 100 µg/mL in each case.

Turning to `Cc1c(-c2nn3c(-c4ccccc4)nnc3s2)[se]c2ncnc(Nc3ccc(F)c(Cl)c3)c12`, the IC50 in assay [1] came to 22.92 µg/mL (≈ 42.4 µM); in assay [2], 20.27 µg/mL (≈ 37.5 µM); in assay [3], 13.24 µg/mL (≈ 24.5 µM). The MIC amounted to 25 µg/mL (≈ 46.2 µM) in the assay with Candida albicans; 50 µg/mL (≈ 92.4 µM) in the assay with Aspergillus flavus; 100 µg/mL in the assay on Escherichia coli; 100 µg/mL with Klebsiella pneumoniae; 50 µg/mL in the assay on Bacillus subtilis; 50 µg/mL with Staphylococcus aureus.

As for `Cc1ccc(-c2nnc3sc(-c4[se]c5ncnc(Nc6ccc(F)c(Cl)c6)c5c4C)nn23)cc1`, the IC50 worked out at 18.36 µg/mL (≈ 33.1 µM) in assay [1], 16.52 µg/mL (≈ 29.8 µM) in assay [2] and 12.86 µg/mL (≈ 23.2 µM) in assay [3]. The MIC came to 25 µg/mL (≈ 45.1 µM) in the assay with Candida albicans; 12.5 µg/mL (≈ 22.5 µM) with Aspergillus flavus; 12.5 µg/mL in the assay on Escherichia coli; 12.5 µg/mL with Klebsiella pneumoniae; 12.5 µg/mL in the assay on Bacillus subtilis; 6.25 µg/mL with Staphylococcus aureus.

In the case of `COc1ccc(-c2nnc3sc(-c4[se]c5ncnc(Nc6ccc(F)c(Cl)c6)c5c4C)nn23)cc1`, the IC50 was 17.08 µg/mL (≈ 29.9 µM) in assay [1], 12.74 µg/mL (≈ 22.3 µM) in assay [2] and 10.41 µg/mL (≈ 18.2 µM) in [3]. In addition, the MIC was 3.12 µg/mL (≈ 5.47 µM) in the assay on Candida albicans; 3.12 µg/mL (≈ 5.47 µM) with Aspergillus flavus; 6.25 µg/mL in the assay on Escherichia coli; 6.25 µg/mL in the assay on Klebsiella pneumoniae; 3.12 µg/mL with Bacillus subtilis; 6.25 µg/mL in the assay on Staphylococcus aureus.

As for `Cc1c(-c2nn3c(-c4ccc(O)cc4)nnc3s2)[se]c2ncnc(Nc3ccc(F)c(Cl)c3)c12`, the IC50 was 12.54 µg/mL (≈ 22.5 µM) in assay [1], 8.2 µg/mL (≈ 14.7 µM) in assay [2] and 9.46 µg/mL (≈ 17 µM) in [3]. The MIC with Candida albicans is 1.56 µg/mL (≈ 2.8 µM); in the assay on Aspergillus flavus it was 1.56 µg/mL (≈ 2.8 µM); in the assay on Escherichia coli, 3.12 µg/mL; with Klebsiella pneumoniae, 3.12 µg/mL; in the assay with Bacillus subtilis it was 3.12 µg/mL; with Staphylococcus aureus, 3.12 µg/mL.

In the case of `Cc1c(-c2nn3c(-c4ccc([N+](=O)[O-])cc4)nnc3s2)[se]c2ncnc(Nc3ccc(F)c(Cl)c3)c12`, the IC50 in assay [1] turned out to be 36.42 µg/mL (≈ 62.2 µM); in assay [2], 30.17 µg/mL (≈ 51.5 µM); in assay [3] it was 26.94 µg/mL (≈ 46 µM). Also, the MIC with Candida albicans is greater than 100 µg/mL; in the assay on Aspergillus flavus, greater than 100 µg/mL; with Escherichia coli, 50 µg/mL; in the assay on Klebsiella pneumoniae it was 50 µg/mL; in the assay with Bacillus subtilis it was 100 µg/mL; in the assay on Staphylococcus aureus, 100 µg/mL.

Take `O=C1O[C@H]([C@@H](O)CO)C(O)=C1O` [ASCORBIC ACID]: the half-maximal inhibitory concentration (IC50) in assay [1] is 15.24 µg/mL (≈ 86.5 µM); in assay [2], 14.62 µg/mL (≈ 83 µM); in [3] it was 12.27 µg/mL (≈ 69.7 µM).

For `Cc1cc(C(C)(C)C)c(O)c(C(C)(C)C)c1` [BUTYLATED HYDROXYTOLUENE], the IC50 worked out at 17.82 µg/mL (≈ 80.9 µM) in assay [1], 19.06 µg/mL (≈ 86.5 µM) in assay [2] and 16.53 µg/mL (≈ 75 µM) in [3].

On to `O=C(O)c1cn(C2CC2)c2cc(N3CCNCC3)c(F)cc2c1=O` [CIPROFLOXACIN], for which the minimal inhibitory concentration (MIC) in the assay on Klebsiella pneumoniae and in the assay on Bacillus subtilis was 6.25 µg/mL in each case.

Regarding `OC(Cn1cncn1)(Cn1cncn1)c1ccc(F)cc1F` [FLUCONAZOLE], the MIC in the assay with Candida albicans and in the assay with Aspergillus flavus was 3.12 µg/mL (≈ 10.2 µM) in each case.
